Calls of active or inactive are those of the source.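 The calls were made as follows, unless noted: active = inhibition at or above 50% relative to wild type and mutant plate controls; inactive = inhibition below 50%.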
Assays:
[1] = inhibitors of TNFa-induced NFkB p65 translocation, primary screen, imaging, HUVEC, MLSMR starter and 10KST1 sets (AID 438;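 active = inhibition above 20% together with a positive visual image hit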;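 also: compound added about 3h40 before a 20 min TNFalpha stimulation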;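 as to inhibition: signal is the nuclear over cytoplasmic p65 intensity ratio per well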); conditions: HUVEC TNFa-induced p65 nuclear translocation; cell count: measured here: nuclei count (cytotoxicity indicator), at 2.08 µM; inhibition: at 2 µM, stronger effect = higher value, 0% TNFa-plus-vehicle, 100% no-TNFa wells
[2] = inhibitors of E-selectin induction by TNFa, primary screen, imaging, HUVEC, immunofluorescence, MLSMR starter and 10KST1 sets (AID 487;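 active = visually confirmed hit in the image check and inhibition above 20%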;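 as to inhibition: signal is fraction of cell area covered by stained E-selectin grains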;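 as to nuclei count: 100% = median nuclei count of all wells on the same plate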); conditions: HUVEC TNFalpha-induced E-selectin immunofluorescence imaging, at 2 µM; inhibition: stronger effect = higher value; nuclei count: measured here: cell number, toxicity
[3] = DUSP6 inhibitors restoring Erk phosphorylation by chemical complementation, primary imaging in DUSP6-transfected HeLa (AID 609;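 active = compounds giving at least 50% inhibition in the cell-based MKP-3 phosphatase rescue imaging test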;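 as to inhibition: phospho-Erk level distribution per well compared with pooled transfected vehicle control wells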); conditions: HeLa MKP-3 transfected, phospho-Erk imaging KS statistic, at 10 µM, cells stimulated with TPA for 15 min
[4] = target: Dual specificity protein phosphatase 6 (Homo sapiens) (UniProt Q16828); assay: as above; conditions: HeLa MKP-3 transfected, phospho-Erk imaging KS statistic; at 10 µM; stronger effect = higher value; cells stimulated with TPA for 15 min
Sequence of Dual specificity protein phosphatase 6 (Homo sapiens) (Q16828 whole entry, looked up): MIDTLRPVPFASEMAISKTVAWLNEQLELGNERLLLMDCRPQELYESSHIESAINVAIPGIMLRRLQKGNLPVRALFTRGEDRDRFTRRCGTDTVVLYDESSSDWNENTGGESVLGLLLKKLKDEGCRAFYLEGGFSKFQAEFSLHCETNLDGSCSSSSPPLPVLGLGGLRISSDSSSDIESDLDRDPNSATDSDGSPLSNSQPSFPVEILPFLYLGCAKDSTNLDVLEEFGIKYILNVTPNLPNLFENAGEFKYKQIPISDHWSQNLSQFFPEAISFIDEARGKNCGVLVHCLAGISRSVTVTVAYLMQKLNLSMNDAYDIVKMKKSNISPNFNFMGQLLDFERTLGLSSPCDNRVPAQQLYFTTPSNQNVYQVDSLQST

[5] = target: Voltage-gated potassium channel subunit beta-2 (Rattus norvegicus) (UniProt P62483); assay: KvBeta enzyme negative modulators, primary screen, biochemical, NADPH fluorescence (AID 622;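 active = fluorescence slope higher than the sample average by over 3 SD, cut at about -0.22 in these data, passing the limit was not always enough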;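 also: slope of raw intensity against log time taken from 70 to 1610 s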); conditions: recombinant KvBeta, 4-cyanobenzaldehyde reduction, at 10 µM, stronger effect = higher value
Sequence of Voltage-gated potassium channel subunit beta-2 (Rattus norvegicus) (P62483 whole entry, looked up): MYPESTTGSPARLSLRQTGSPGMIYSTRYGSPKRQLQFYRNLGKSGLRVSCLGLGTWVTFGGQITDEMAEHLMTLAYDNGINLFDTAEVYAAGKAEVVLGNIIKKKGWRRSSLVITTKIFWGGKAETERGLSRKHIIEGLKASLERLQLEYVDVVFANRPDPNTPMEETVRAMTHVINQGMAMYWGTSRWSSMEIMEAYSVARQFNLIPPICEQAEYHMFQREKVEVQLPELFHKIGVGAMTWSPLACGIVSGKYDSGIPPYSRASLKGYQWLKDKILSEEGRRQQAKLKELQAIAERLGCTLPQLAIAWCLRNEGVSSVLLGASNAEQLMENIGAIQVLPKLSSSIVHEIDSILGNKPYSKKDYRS

[6] = target: Voltage-gated potassium channel subunit beta-2 (Rattus norvegicus) (UniProt P62483); assay: KvBeta positive modulators, primary screen, biochemical, NADPH fluorescence (AID 623;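 active = NADPH fluorescence slope more negative than the mean of all samples by about 3 SD, 99.7% confidence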;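 also: fluorescence intensity change per second fitted from 20 to 320 s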); conditions: Recombinant KvBeta, NADPH fluorescence decrease slope, 10 min; at 10 µM; stronger effect = lower value
[7] = target: Muscarinic acetylcholine receptor M4 (Homo sapiens) (UniProt P08173); assay: compounds altering M4/GIRK thallium flux, either direction, primary screen, M4 allosteric agonist project, cell-based, HEK293 M4/GIRK, BTC-AM (AID 625;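 active = fluorescence slope after compound addition differing from the mean of all tested samples at 99.7% confidence, mostly higher but some lower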;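 also: thallium influx through GIRK channels coupled to M4 in HEK293 cells with BTC-AM dye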); conditions: at 10 µM, actives lie on both sides
Sequence of Muscarinic acetylcholine receptor M4 (Homo sapiens) (P08173 whole entry, looked up): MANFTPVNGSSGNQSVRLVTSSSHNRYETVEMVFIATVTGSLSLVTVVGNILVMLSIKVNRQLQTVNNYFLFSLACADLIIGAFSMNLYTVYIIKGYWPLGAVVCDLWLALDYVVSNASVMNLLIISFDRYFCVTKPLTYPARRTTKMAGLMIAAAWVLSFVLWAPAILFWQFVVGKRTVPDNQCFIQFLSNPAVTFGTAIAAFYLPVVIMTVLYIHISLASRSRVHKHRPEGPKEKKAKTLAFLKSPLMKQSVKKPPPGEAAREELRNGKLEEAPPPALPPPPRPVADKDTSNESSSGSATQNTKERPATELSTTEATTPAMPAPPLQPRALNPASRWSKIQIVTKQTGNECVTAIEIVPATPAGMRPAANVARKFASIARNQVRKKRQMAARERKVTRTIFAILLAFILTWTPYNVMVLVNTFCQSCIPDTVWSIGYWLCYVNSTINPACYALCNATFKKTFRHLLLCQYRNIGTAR
Outline: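 Assay system: HEK293 cells with M4 receptor and GIRK channels / Controls: carbachol and DMSO controls / Schedule: 1 h dye loading, 2 min kinetic read / Technique: kinetic fluorescence with BTC-AM dye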

[8] = inhibitors of larval lipid processing in zebrafish, primary screen, whole organism, PED6 fluorescence, gall bladder and intestine (AID 686;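 active = a full or partial loss of lipid-probe fluorescence in the fish gall bladder, intestine or both, judged by eye; inactive = no fluorescence loss, or compound toxic to the fish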;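 also: larvae 5 to 7 days old with five fish per well; signal comes from phospholipase A2 cleavage of quenched PED6 carried via bile; overnight exposure to compound and PED6 before scoring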); conditions: Zebrafish larvae PED6 lipid processing, fluorescence scoring; screened at 20 µM (by protocol)
Outline: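 Doses: 20 µM single dose. Test system: live zebrafish larvae aged 5-7 days, whole organism. Quantity: five larvae per well. Measured by: By-eye fluorescence microscopy. Reagent: ingested quenched lipid PED6 at 100 nM. Read-out: visual per-well fluorescence inhibition score. Times: overnight exposure of larvae to compound plus PED6.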

[9] = inhibitors of Chlamydomonas gravitaxis, primary screen, whole organism, Chlamydomonas reinhardtii, WT vs cilia-less mutant, absorbance, 96-well (AID 463189); conditions: OD600 absorbance, 2 days, at 10 µM, stronger effect = higher value;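 also: 0% = wild type cc124 cells in DMSO and 100% = ciliumless bld1 mutant cells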
[10] = measured here: cell density z-score
[11] = measured here: nuclear c-Myc green intensity z-score
[12] = measured here: nuclear pErk red intensity z-score, stronger effect = higher value

Row | Compound | cell count [1] | inhibition [1] | inhibition [2] | nuclei count [2] [%] | z-score [3, 10] | z-score [3, 11] | z-score [3, 12] | inhibition [4] | fluorescence slope [5] | NADPH fluorescence slope [6] | fluorescence slope [7] | outcome [8] | inhibition [9]
1 | Cc1cc(C)n(CC2CC(=O)N(c3ccc(C)c(Cl)c3)C2=O)n1 (stereo unspecified) | 597 | -3.7% (inactive) | 19% (inactive) | 93.4 | 1.31 | -0.417 | 0.186 | 12.8% (inactive) | -0.517 (inactive) | -2.4e-05 (inactive) | 0.00527 (inactive) | inactive | -14.7% (inactive)
2 | CC1(C)CC(=O)C(C=Nc2ccc(Cl)cn2)=C(O)C1 | 493 | -2.2% (inactive) | -68.2% (inactive) | 114 | 0.174 | -1.57 | 0.727 | 15.9% (inactive) | -0.464 (inactive) | -2.5e-06 (inactive) | 0.0108 (inactive) | inactive | 35.7% (inactive)
3 | Cc1ccc(S(=O)(=O)/C(C#N)=C/c2c(N3CCN(C)CC3)nc3ccccn3c2=O)cc1 | 484 | 6.4% (inactive) | -211% (inactive) | 173 | 0.277 | -0.883 | 0.543 | 1.04% (inactive) | -0.454 (inactive) | -5.5e-05 (inactive) | 0.0048 (inactive) | inactive | -9.76% (inactive)
4 | CCSc1nnc(NC(=O)C(C)(C(F)(F)F)C(F)(F)F)s1 | 664 | -10.9% (inactive) | -107% (inactive) | 183 | -1.16 | 0.962 | -1.02 | 1.9e-07% (inactive) | -0.49 (inactive) | -6.3e-05 (inactive) | 0.00486 (inactive) | inactive | 2.14% (inactive)
5 | CNc1oc(-c2ccccc2Cl)nc1C#N | 368 | 4.3% (inactive) | 23.8% (inactive) | 79.3 | 0.949 | -0.665 | 0.059 | 3.56% (inactive) | -0.594 (inactive) | -4.5e-05 (inactive) | 0.00508 (inactive) | active; weak signal in gallbladder and intestine | 19.9% (inactive)
6 | O=S(=O)(c1ccccc1)N(CC(O)CN1CCCCC1)c1ccccc1 (stereo unspecified) | 596 | -4.6% (inactive) | 36.6% (inactive) | 84.8 | -0.887 | 0.0372 | 0.232 | 5.42% (inactive) | -0.342 (inactive) | -2.3e-05 (inactive) | 0.00483 (inactive) | inactive | 26.5% (inactive)
7 | O=c1oc2c(CN3CCCCC3)c(O)ccc2c2c1CCCCC2 | 566 | -6.1% (inactive) | 34% (inactive) | 168 | 1.43 | -1.18 | -0.137 | 14.4% (inactive) | -0.00573 (inactive) | 8.5e-07 (inactive) | 0.00521 (inactive) | inactive | 3.57% (inactive)
8 | COC(=O)/C=c1/s/c(=C(/C#N)C(=O)N2CCCCC2)n(-c2ccccc2)c1=O | 585 | -0.7% (inactive) | -20.5% (inactive) | 90.8 | -0.699 | 0.059 | 0.258 | -5.81% (inactive) | -0.546 (inactive) | -1.7e-05 (inactive) | 0.00519 (inactive) | inactive | 15.4% (inactive)
9 | Cc1ccc(C(=O)C2C(c3cccs3)NC(=O)NC2(O)C(F)(F)F)cc1 (stereo unspecified) | 716 | -7.3% (inactive) | -170% (inactive) | 142 | -0.552 | -0.778 | 0.548 | -4.27% (inactive) | -0.482 (inactive) | -7.6e-05 (inactive) | 0.00668 (inactive) | inactive | -6.21% (inactive)
10 | CCN(CC)CCN1C(=O)C(=O)/C(=C(/O)c2c(C)[nH]c(C(=O)OC)c2C)C1c1ccccc1 (stereo unspecified) | 727 | -3.9% (inactive) | -88% (inactive) | 165 | 0.278 | 0.96 | 0.24 | -11.9% (inactive) | -0.485 (inactive) | -4.8e-05 (inactive) | 0.0049 (inactive) | inactive | 13.3% (inactive)
11 | N#Cc1nc(COc2ccccc2F)oc1NCCCn1ccnc1 | 465 | -4% (inactive) | -87.7% (inactive) | 136 | -0.925 | 1.53 | 1.43 | -0.624% (inactive) | -0.414 (inactive) | -2.3e-05 (inactive) | 0.00507 (inactive) | inactive | -8.85% (inactive)
12 | COc1cc(/C=N/n2nnnc2N)ccc1O | 594 | -13% (inactive) | -19.6% (inactive) | 150 | 0.109 | -0.705 | -0.571 | 17.7% (inactive) | -0.448 (inactive) | -0.000221 (inactive) | 0.00627 (inactive) | inactive | 14% (inactive)
